Legend:
[1] = test system: Mouse; assay: concentration in plasma after dosing; details: 2 h; dosed: 2-Hydroxy-4-methoxybenzophenone; 500 mg/kg; oral; Male; B6C3F1
[2] = test system: Mouse; assay: concentration in plasma after dosing; details: 0.25 h; dosed: 2-Hydroxy-4-methoxybenzophenone; 500 mg/kg; oral; Female; B6C3F1
[3] = test system: Rat; assay: concentration in plasma after dosing; details: 0.25 h; dosed: 2-Hydroxy-4-methoxybenzophenone; 500 mg/kg; oral; Male; F344
[4] = test system: Mouse; assay: concentration in plasma after dosing; details: 2 h; dosed: 2-Hydroxy-4-methoxybenzophenone; 50 mg/kg; iv; Female; B6C3F1
[5] = test system: Mouse; assay: concentration in plasma after dosing; details: 2.5 min; dosed: 2-Hydroxy-4-methoxybenzophenone; 250 mg/kg; oral; Male; B6C3F1
[6] = test system: Mouse; assay: concentration in plasma after dosing; details: 0.25 h; dosed: 2-Hydroxy-4-methoxybenzophenone; 50 mg/kg; iv; Female; B6C3F1
[7] = test system: Rat; assay: concentration in plasma after dosing; details: 10 min; dosed: Nitrite; 40 mg/kg; oral; Female; F344
[8] = test system: Rat; assay: concentration in plasma after dosing; details: dosed: Nitrite, 80 mg/kg, oral, Female, F344
[9] = test system: Rat; assay: concentration in plasma after dosing; details: 2 min; dosed: Nitrite; 20 mg/kg; iv; Male; F344
[10] = test system: Rat; assay: concentration in kidney after dosing; details: 6 h; dosed: Fluorotelomer alcohol 8+2; 24 mg/kg; oral; Male; Harlan Sprague Dawley
[11] = test system: Rat; assay: concentration in plasma after dosing; details: dosed: 678-39-7, 40 mg/kg, iv, Male, F344
[12] = test system: Rat; assay: concentration in plasma after dosing; details: dosed: 678-39-7, 40 mg/kg, iv, Female, Harlan Sprague-Dawley
[13] = test system: Rat; assay: concentration in kidney after dosing; details: 6 h; dosed: Fluorotelomer alcohol 8+2; 24 mg/kg; oral; Male; Harlan Sprague Dawley; remark: listed apart in the source
[14] = test system: Rat; assay: concentration in liver after dosing; details: 3 h; dosed: Perfluorooctanoic acid; 80 mg/kg; oral; Female; Harlan Sprague Dawley
[15] = test system: Rat; assay: concentration in kidney after dosing; details: 0.5 h; dosed: Fluorotelomer alcohol 8+2; 80 mg/kg; oral; Female; Harlan Sprague Dawley
[16] = test system: Rat; assay: concentration in liver after dosing; details: 0.5 h; dosed: Fluorotelomer alcohol 8+2; 80 mg/kg; oral; Female; Harlan Sprague Dawley
[17] = test system: Rat; assay: concentration in brain after dosing; details: 6 h; dosed: Perfluorooctanoic acid; 80 mg/kg; oral; Female; Harlan Sprague Dawley
[18] = test system: Rat; assay: concentration in kidney after dosing; details: 528 h; dosed: Perfluorooctanoic acid; 12 mg/kg; oral; Male; Harlan Sprague Dawley
[19] = test system: Rat; assay: concentration in liver after dosing; details: 48 h; dosed: Perfluorooctanoic acid; 80 mg/kg; oral; Female; Harlan Sprague Dawley
[20] = test system: Rat; assay: concentration in plasma after dosing; details: dosed: Potassium Perfluorobutane Sulfonate, 4 mg/kg, iv, Male, F344
[21] = test system: Rat; assay: concentration in plasma after dosing; details: dosed: Potassium Perfluorobutane Sulfonate, 4 mg/kg, iv, Male, F344; remark: listed apart in the source
[22] = test system: Rat; assay: concentration in liver after dosing; details: 1 h; dosed: Potassium Perfluorobutane Sulfonate; 20 mg/kg; oral; Male; Harlan Sprague Dawley
[23] = test system: Rat; assay: concentration in kidney after dosing; details: 0.5 h; dosed: Potassium Perfluorobutane Sulfonate; 20 mg/kg; oral; Female; Harlan Sprague Dawley
[24] = test system: Rat; assay: concentration in brain after dosing; details: 0.5 h; dosed: Potassium Perfluorobutane Sulfonate; 20 mg/kg; oral; Male; Harlan Sprague Dawley
[25] = test system: human; assay: concentration in urine after dosing; negative times count back from the end of exposure; details: dosed: methanol, inhalation, duration: 8 hr
Method in brief: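 A PubMed search, classifier screening and manual review identified published in vivo toxicokinetic studies, which together with two structured collections supplied concentration-versus-time and amount-versus-time points. Points were mostly digitised from plot screenshots with WebPlotDigitizer, otherwise copied from tables. Dose, route, subject details and medium were hand-curated from each paper, and sampling and analytical methods are those of the sources, often unreported.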

COc1ccc(C(=O)c2ccccc2)c(O)c1 [2-Hydroxy-4-methoxybenzophenone]
Details | concentration in plasma [ng/mL]
[1] | 90.1
[2] | 411
[3] | 403
[4] | 317
[5] | 22
[6] | 4680

O=N[O-] [Nitrite]
Details | concentration in plasma [ng/mL]
[7] | 26600
[9] | 15100

[8]
Details | concentration in plasma [ng/mL]
1 h | 19000
2 h | 8500

O=C(O)C(F)(F)C(F)(F)C(F)(F)C(F)(F)C(F)(F)C(F)(F)C(F)(F)F [Perfluorooctanoic acid]
Details | concentration in brain [ng/g] | concentration in kidney [ng/g] | concentration in liver [ng/g]
[10] | – | 381 | –
[13] | – | 421 | –
[14] | – | – | 32900
[15] | – | 360 | –
[16] | – | – | 470
[17] | 3230 | – | –
[18] | – | 6860 | –
[19] | – | – | 616

concentration in plasma [ng/mL]
Details | 0.75 h | 5 min | 6 h | 12 h
[11] | – | 350000 | 66100 | –
[12] | 1830 | – | – | 528

O=S(=O)([O-])C(F)(F)C(F)(F)C(F)(F)C(F)(F)F.[K+] [Potassium Perfluorobutane Sulfonate]
concentration in plasma [ng/mL]
Details | 0.25 h | 3 h | 5 min | 6 h
[20] | 26000 | – | – | 7280
[21] | – | 476 | 29200 | –

Details | concentration in brain [ng/g] | concentration in kidney [ng/g] | concentration in liver [ng/g]
[22] | – | – | 110000
[23] | – | 26700 | –
[24] | 518 | – | –

CO [methanol]
[25]
Details | concentration in urine [ng/mL]
0 h, 78 ppm | 3490
0 h, 158 ppm | 6700
0 h, 231 ppm | 9600
1.997 h, 300 mg/m^3, male | 7640
2 h, 78 ppm | 2290
2 h, 158 ppm | 5240
2 h, 231 ppm | 7600
2.005 h, 205 mg/m^3, male | 5340
2.035 h, 102 mg/m^3, male | 2420
3.995 h, 300 mg/m^3, male | 4350
4 h, 78 ppm | 1770
4 h, 102 mg/m^3, male | 1630
4 h, 158 ppm | 2690
4 h, 231 ppm | 4360
4.036 h, 205 mg/m^3, male | 2760
5.995 h, 102 mg/m^3, male | 1360
6 h, 78 ppm | 1470
6 h, 158 ppm | 1830
6 h, 231 ppm | 2400
6.026 h, 205 mg/m^3, male | 1810
6.031 h, 300 mg/m^3, male | 2430
10.88 h, 205 mg/m^3, male | 1280
10.91 h, 102 mg/m^3, male | 1090
10.94 h, 300 mg/m^3, male | 1480
11 h, 78 ppm | 1140
11 h, 158 ppm | 1360
11 h, 231 ppm | 1660
15.5 h, 231 ppm | 1030
15.71 h, 205 mg/m^3, male | 1140
53 s, 300 mg/m^3, male | 9620
65 s, 205 mg/m^3, male | 6690
67 s, 102 mg/m^3, male | 3420

[25], during exposure
Details | concentration in urine [ng/mL]
-8 h, 78 ppm | 572
-8 h, 158 ppm | 1030
-8 h, 231 ppm | 1340
-7.859 h, 300 mg/m^3, male | 802
-7.832 h, 102 mg/m^3, male | 802
-7.832 h, 205 mg/m^3, male | 802
-6.075 h, 300 mg/m^3, male | 4350
-6 h, 78 ppm | 1750
-6 h, 158 ppm | 3090
-6 h, 231 ppm | 4340
-5.977 h, 205 mg/m^3, male | 3090
-5.962 h, 102 mg/m^3, male | 1700
-4.073 h, 205 mg/m^3, male | 4890
-4.031 h, 300 mg/m^3, male | 6790
-4 h, 78 ppm | 2390
-4 h, 158 ppm | 4820
-4 h, 231 ppm | 6830
-3.984 h, 102 mg/m^3, male | 2500
-2.068 h, 205 mg/m^3, male | 5830
-2 h, 78 ppm | 3090
-2 h, 158 ppm | 5920
-2 h, 231 ppm | 8400
-1.993 h, 300 mg/m^3, male | 8430
-1.981 h, 102 mg/m^3, male | 3130

Reference: EPA's CvTdb concentration-time database
